According to ChEMBL document CHEMBL4689842, “EUbOPEN Chemogenomics Library wave 1” (2021):

Test system: U2OS
Assay: Multiplex assay against U2OS
Type: toxicity, cell-based
Conditions: human
Procedure, shortened: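 Cells stained live at seeding with Hoechst33342, BioTracker Green Microtubule Cytoskeleton Dye, MitoTracker Red and Annexin V Alexa Fluor 680 were imaged on a CQ1 microscope at 37°C and 5% CO2 after compound addition. Their classification by CellPathfinder machine-learning gating ran from Hoechst high-intensity objects versus normal cells, to healthy, pyknosed or fragmented nuclei among normal cells, to mitotic or apoptotic among pyknosed cells. Tubulin, mitochondrial-mass and membrane-permeability phenotypes are per cents of healthy-nucleus cells.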

[1] = 12 h, 1 µM, compound concentration 1 uM, replicate 1
[2] = 12 h, 1 µM, compound concentration 1 uM, replicate 2
[3] = 12 h, 10 µM, compound concentration 10 uM, replicate 1
[4] = 12 h, 10 µM, compound concentration 10 uM, replicate 2
[5] = 24 h, 1 µM, compound concentration 1 uM, replicate 1
[6] = 24 h, 1 µM, compound concentration 1 uM, replicate 2
[7] = 24 h, 10 µM, compound concentration 10 uM, replicate 1
[8] = 24 h, 10 µM, compound concentration 10 uM, replicate 2
[9] = 48 h, 1 µM, compound concentration 1 uM, replicate 1
[10] = 48 h, 1 µM, compound concentration 1 uM, replicate 2
[11] = 48 h, 10 µM, compound concentration 10 uM, replicate 1
[12] = 48 h, 10 µM, compound concentration 10 uM, replicate 2

Compound: CN1CCN(CCOc2cc(OC3CCOCC3)c3c(Nc4c(Cl)ccc5c4OCO5)ncnc3c2)CC1 [SARACATINIB]
- Population Apoptotic (%) [1]: 48%
- Population Fragmented Nuclei (%) [1]: 15%
- Population Healthy Nuclei (%) [1]: 69%
- Population Hoechst High Intensity Objects (%) [1]: 5%
- Population Membrane Permeable-Phenotype (%) [1]: 5%
- Population Mitochondria Different-Phenotype (%) [1]: 20%
- Population Mitotic Cells (%) [1]: 51%
- Population Normal (%) [1]: 94%
- Population Pyknosed Nuclei (%) [1]: 15%
- Population Tubulin-Different-Phenotype (%) [1]: 15%
- Total Cell Count [1]: 138
- Population Apoptotic (%) [2]: 70%
- Population Fragmented Nuclei (%) [2]: 9%
- Population Healthy Nuclei (%) [2]: 72%
- Population Hoechst High Intensity Objects (%) [2]: 10%
- Population Membrane Permeable-Phenotype (%) [2]: 0%
- Population Mitochondria Different-Phenotype (%) [2]: 23%
- Population Mitotic Cells (%) [2]: 30%
- Population Normal (%) [2]: 90%
- Population Pyknosed Nuclei (%) [2]: 18%
- Population Tubulin-Different-Phenotype (%) [2]: 10%
- Population Apoptotic (%) [3]: 63%
- Population Fragmented Nuclei (%) [3]: 15%
- Population Healthy Nuclei (%) [3]: 57%
- Population Hoechst High Intensity Objects (%) [3]: 8%
- Population Membrane Permeable-Phenotype (%) [3]: 29%
- Population Mitochondria Different-Phenotype (%) [3]: 89%
- Population Mitotic Cells (%) [3]: 36%
- Population Normal (%) [3]: 91%
- Population Pyknosed Nuclei (%) [3]: 26%
- Population Tubulin-Different-Phenotype (%) [3]: 100%
- Total Cell Count [3]: 184
- Population Apoptotic (%) [4]: 75%
- Population Fragmented Nuclei (%) [4]: 9%
- Population Healthy Nuclei (%) [4]: 71%
- Population Hoechst High Intensity Objects (%) [4]: 7%
- Population Membrane Permeable-Phenotype (%) [4]: 21%
- Population Mitochondria Different-Phenotype (%) [4]: 100%
- Population Mitotic Cells (%) [4]: 25%
- Population Normal (%) [4]: 92%
- Population Pyknosed Nuclei (%) [4]: 18%
- Total Cell Count [4]: 60
- Population Apoptotic (%) [5]: 44%
- Population Healthy Nuclei (%) [5]: 71%
- Population Hoechst High Intensity Objects (%) [5]: 4%
- Population Membrane Permeable-Phenotype (%) [5]: 4%
- Population Mitochondria Different-Phenotype (%) [5]: 17%
- Population Mitotic Cells (%) [5]: 55%
- Population Normal (%) [5]: 95%
- Population Pyknosed Nuclei (%) [5]: 13%
- Population Tubulin-Different-Phenotype (%) [5]: 11%
- Total Cell Count [5]: 139
- Population Apoptotic (%) [6]: 50%
- Population Fragmented Nuclei (%) [6]: 14%
- Population Healthy Nuclei (%) [6]: 67%
- Population Hoechst High Intensity Objects (%) [6]: 8%
- Population Membrane Permeable-Phenotype (%) [6]: 6%
- Population Mitochondria Different-Phenotype (%) [6]: 13%
- Population Mitotic Cells (%) [6]: 50%
- Population Normal (%) [6]: 91%
- Population Pyknosed Nuclei (%) [6]: 18%
- Population Tubulin-Different-Phenotype (%) [6]: 4%
- Population Apoptotic (%) [7]: 76%
- Population Fragmented Nuclei (%) [7]: 18%
- Population Healthy Nuclei (%) [7]: 60%
- Population Hoechst High Intensity Objects (%) [7]: 5%
- Population Membrane Permeable-Phenotype (%) [7]: 35%
- Population Mitochondria Different-Phenotype (%) [7]: 97%
- Population Mitotic Cells (%) [7]: 23%
- Population Normal (%) [7]: 94%
- Population Pyknosed Nuclei (%) [7]: 20%
- Population Tubulin-Different-Phenotype (%) [7]: 100%
- Total Cell Count [7]: 224
- Population Apoptotic (%) [8]: 85%
- Population Fragmented Nuclei (%) [8]: 11%
- Population Healthy Nuclei (%) [8]: 54%
- Population Hoechst High Intensity Objects (%) [8]: 8%
- Population Membrane Permeable-Phenotype (%) [8]: 21%
- Population Mitochondria Different-Phenotype (%) [8]: 96%
- Population Mitotic Cells (%) [8]: 14%
- Population Normal (%) [8]: 91%
- Population Pyknosed Nuclei (%) [8]: 34%
- Population Tubulin-Different-Phenotype (%) [8]: 93%
- Total Cell Count [8]: 70
- Population Apoptotic (%) [9]: 56%
- Population Fragmented Nuclei (%) [9]: 13%
- Population Healthy Nuclei (%) [9]: 67%
- Population Hoechst High Intensity Objects (%) [9]: 5%
- Population Membrane Permeable-Phenotype (%) [9]: 5%
- Population Mitochondria Different-Phenotype (%) [9]: 12%
- Population Mitotic Cells (%) [9]: 44%
- Population Normal (%) [9]: 94%
- Population Pyknosed Nuclei (%) [9]: 18%
- Population Tubulin-Different-Phenotype (%) [9]: 7%
- Population Apoptotic (%) [10]: 38%
- Population Fragmented Nuclei (%) [10]: 10%
- Population Healthy Nuclei (%) [10]: 73%
- Population Hoechst High Intensity Objects (%) [10]: 6%
- Population Membrane Permeable-Phenotype (%) [10]: 13%
- Population Mitochondria Different-Phenotype (%) [10]: 16%
- Population Mitotic Cells (%) [10]: 61%
- Population Normal (%) [10]: 93%
- Population Pyknosed Nuclei (%) [10]: 15%
- Population Tubulin-Different-Phenotype (%) [10]: 14%
- Population Apoptotic (%) [11]: 70%
- Population Fragmented Nuclei (%) [11]: 24%
- Population Healthy Nuclei (%) [11]: 36%
- Population Hoechst High Intensity Objects (%) [11]: 7%
- Population Membrane Permeable-Phenotype (%) [11]: 36%
- Population Mitochondria Different-Phenotype (%) [11]: 88%
- Population Mitotic Cells (%) [11]: 29%
- Population Normal (%) [11]: 92%
- Population Pyknosed Nuclei (%) [11]: 38%
- Population Tubulin-Different-Phenotype (%) [11]: 96%
- Total Cell Count [11]: 278
- Population Apoptotic (%) [12]: 73%
- Population Fragmented Nuclei (%) [12]: 9%
- Population Healthy Nuclei (%) [12]: 53%
- Population Hoechst High Intensity Objects (%) [12]: 15%
- Population Membrane Permeable-Phenotype (%) [12]: 48%
- Population Mitochondria Different-Phenotype (%) [12]: 100%
- Population Mitotic Cells (%) [12]: 26%
- Population Normal (%) [12]: 84%
- Population Pyknosed Nuclei (%) [12]: 37%
- Population Tubulin-Different-Phenotype (%) [12]: 90%
- Total Cell Count [12]: 89
